Broadly, the EC50 is the concentration needed to bring the measured effect to its halfway point. Higher therefore signals weaker potency.

Molecules are shown by their SMILES. In brackets after ≈: the same amount, converted by molar mass. Activity calls are given as the source filed them. The calls are words filed in the database; no cut-off is given here.

From ChEMBL document CHEMBL3352130, “Bioactive clerodane diterpenoids from the twigs of Casearia balansae” (J Nat Prod, 2014) come the findings set out here.

The subject of test [1] is PC-12. The test is described as follows: Induction of neurite outgrowth in rat PC12 cells incubated for 96 hrs by phase contrast microscopy. The format is functional, cell-based. In outline:
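PC12 cells grown at 37 °C in DMEM with 5% FBS and 5% horse serum, then dissociated with 1 mM EGTA in PBS for 15 min. Seeded at 3 × 10^4 cells/well on poly-L-lysine. After 24 h, switched to 1% FBS/1% HS with test compounds at various concentrations and no NGF, for 96 h. NGF 100 ng/mL served as positive control. Neurite-bearing cells: process ≥ cell-body diameter, as % of ≥100 cells × 3 fields × 6 wells. Triplicate.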

For test [2], the system named is PC-12. The test is described as follows: Stimulation of NGF-mediated neurite outgrowth in rat PC12 cells incubated for 96 hrs by phase contrast microscopy. It is filed as functional, cell-based. The conditions noted are these: for EC50: PC-12, 96 h. In outline: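 PC12 cells cultured and dissociated with EGTA as above, then plated on poly-L-lysine at 3 × 10^4 cells/well. After 24 h, exposed for 96 h to 20 ng/mL NGF plus graded compound concentrations in 1% FBS/1% HS. Phase-contrast count of cells with neurites ≥ soma diameter, as % of ≥100 cells per field (3 fields/well, 6 wells/sample). Triplicate runs. EC50 from linear or nonlinear concentration–response regression.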

On to `C=CC(=C)CC[C@]1(C)[C@H](C)C[C@H](OC)[C@@]23C(=C[C@H](OC(=O)C(C)CC)C[C@@H]12)[C@@H](OC(=O)CCC)O[C@H]3OC(C)=O` (stereo partly specified), for which the result in the test on PC-12 [1] was inactive. Besides, in the test on PC-12 [2], the Activity result is “Dose-dependent effect” and a half-maximal effect (EC50) was put at 12.7 µg/mL (≈ 22.6 µM).

As to `C=CC(=C)CC[C@]1(C)[C@H](C)CC[C@@]23C(=C[C@H](OC(=O)C(C)CC)C[C@@H]12)[C@@H](OC(=O)CCC)O[C@H]3OC(C)=O` (stereo partly specified), the outcome in the test with PC-12 [1] and in the test on PC-12 [2] was inactive.

With `C=CC(=C)CC[C@]1(C)[C@H](C)C[C@H](OC)[C@@]23C(=C[C@H](OC(=O)C(C)CC)C[C@@H]12)[C@@H](OC)O[C@H]3OC(C)=O` (stereo partly specified), the outcome in the test with PC-12 [1] was inactive. In the test on PC-12 [2], the Activity entry was “Dose-dependent effect” and the EC50 stood at 4 µg/mL (≈ 7.93 µM).

On to `C=CC(=C)CC[C@]1(C)[C@H](C)C[C@H](OC)[C@@]23C(=C[C@H](OC(=O)CCC)C[C@@H]12)[C@@H](OC(=O)CCC)O[C@H]3OC(C)=O`, for which the result in the test with PC-12 [1] was inactive. In the test with PC-12 [2], the Activity result is “Dose-dependent effect” and a half-maximal effect (EC50) was put at 20.2 µg/mL (≈ 36.9 µM).

Regarding `C=CC(=C)CC[C@]1(C)[C@H]2C[C@H](OC(=O)C(C)CC)C=C3[C@H](OC)O[C@H](OC(C)=O)[C@@]32[C@H](O)C[C@@H]1C` (stereo partly specified) [CASEAMEMBRIN B], in the test on PC-12 [1], the result was inactive. In the test with PC-12 [2], the Activity entry is “Dose-dependent effect” and the response was half-maximal at 7.5 µg/mL (≈ 15.3 µM) (EC50).

As for `C=CC(=C)CC[C@]1(C)[C@H](C)C[C@H](OC)[C@@]23C(=C[C@@H](OC(C)=O)C[C@@H]12)[C@@H](OC)O[C@H]3OC(C)=O`, the outcome with PC-12 [1] was inactive. In the test on PC-12 [2], the Activity entry is “Dose-dependent effect” and a half-maximal response (EC50) required 2.4 µg/mL (≈ 5.19 µM).

Regarding `C=CC(=C)CC[C@]1(C)[C@H](C)C[C@H](OC)[C@@]2(C=O)C(C=O)=C[C@H](OC(=O)C(C)CC)C[C@@H]12` (stereo partly specified), the outcome in the test with PC-12 [1] and in the test with PC-12 [2] was inactive.

For the compound `C=CC(=C)CC[C@]1(C)[C@H](C)CC[C@@]23C(=CC(=O)C[C@@H]12)[C@@H](OC(=O)CCC)O[C@H]3OC(C)=O`, the outcome in the test on PC-12 [1] and in the test on PC-12 [2] was inactive.

As to `C=CC(=C)CC[C@]1(C)[C@H](C)CC[C@@]23[C@H](OC(C)=O)O[C@H](OC(C)=O)[C@@H]2CC(=O)C[C@@H]13`, the outcome in the test with PC-12 [1] and in the test on PC-12 [2] was inactive.

Turning to `C=CC(=C)CC[C@]1(C)[C@H](C)C[C@H](OC)[C@@]23C(=CC(=O)C[C@@H]12)[C@@H](OC(C)=O)O[C@H]3OC(C)=O`, in the test with PC-12 [1], the result was inactive. In the test with PC-12 [2], the Activity result is “Dose-dependent effect” and it took 2.5 µg/mL (≈ 5.6 µM) to reach a half-maximal effect (EC50).
